Hits are enriched below; roughly 3.4% of the tested compounds scored in any of these assays.
S100A4 inh HTS = inhibitors of human S100A4 binding to myosin IIA peptide; inhibition, % at 10.7 µM; 360,000 compounds, 0.14% hits; S100A4/TAMRA-MyoIIA peptide fluorescence polarization; P26447;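 active = mean inhibition of at least 70% across replicates, with every replicate also reaching that level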
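Test system: S100A4 monomer protein; Medium: HEPES pH 7.2 with CaCl2, KCl, NaCl, DTT, Triton; Probe or stimulus: TAMRA-labelled myosin IIA heavy-chain peptide probe, 5 nM; Doses: one dose per compound; Times: polarization read 5 min after assay mix addition, stable 5–60 min; Benchmarks: neutral control DMSO, positive control TFP.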
E-sel inducer = induces E-selectin expression in human endothelial cells; P16581; HUVEC E-selectin immunofluorescence imaging; normalized: neutral wells 0, TNF-alpha wells 100; activation, % at 7.58 µM; 260,000 compounds, 0.37% hits;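 active = mean E-selectin-positive cell signal at least 10% of the positive control, reached in at least 60% of replicates, without over 20% cell loss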
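Test system: HUVEC; input: 3,000 HUVEC/well; measured by: immunofluorescence imaging; read-out: % PE-positive cells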
ERAP1 inh = blocks human ERAP1 aminopeptidase activity; 340,000 compounds, 0.15% hits; AID 652197; Q9NZ08; inhibition, % at 10.7 µM; recombinant ERAP1, Leu-AMC fluorescence, 60 min;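 active = mean replicate inhibition of at least 30%, or all replicates individually reaching that 30% level; inactive = mean below 30% and not every replicate reaching it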;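 also: 0% = neutral control wells and 100% = L-leucinethiol positive control wells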
SIRT5 inh = blocks human SIRT5 desuccinylation of peptide | AID 652115 | inhibition, % at 15 µM | 330,000 compounds, 1.1% hits | Purified SirT5, succinyl-peptide AMC, trypsin-coupled fluorescence | Q9NXA8; in the data active = inhibition above about 15%
AF4-AF9 inh = MLL-AF4/AF9 protein interaction inhibition; 350,000 compounds, 0.47% hits; AID 651704; inhibition, % at 10 µM; AlphaScreen, biotin-AF4 peptide binding to FLAG-AF9;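 active = every replicate reaching a set inhibition limit, whatever the replicate mean, cut at about 25% in these data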;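 also: 0% = plate neutral control median and 100% = total signal loss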
Target sequence (P42568 whole entry, looked up): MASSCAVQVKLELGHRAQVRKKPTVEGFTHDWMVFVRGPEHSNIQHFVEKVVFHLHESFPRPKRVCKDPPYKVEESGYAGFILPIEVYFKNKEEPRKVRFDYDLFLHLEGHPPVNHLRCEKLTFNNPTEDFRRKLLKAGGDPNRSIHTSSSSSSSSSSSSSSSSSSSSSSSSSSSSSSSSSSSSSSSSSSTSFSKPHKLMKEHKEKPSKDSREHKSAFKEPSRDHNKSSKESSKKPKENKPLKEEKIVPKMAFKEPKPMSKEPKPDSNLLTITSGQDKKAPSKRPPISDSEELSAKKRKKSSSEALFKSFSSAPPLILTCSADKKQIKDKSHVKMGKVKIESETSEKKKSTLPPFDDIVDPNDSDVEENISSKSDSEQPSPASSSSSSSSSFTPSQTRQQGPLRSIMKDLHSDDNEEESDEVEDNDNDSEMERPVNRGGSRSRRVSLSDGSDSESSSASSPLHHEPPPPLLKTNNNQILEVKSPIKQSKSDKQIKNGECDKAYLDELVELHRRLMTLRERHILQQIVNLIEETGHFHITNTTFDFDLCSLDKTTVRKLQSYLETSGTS
Ecoli rRNA inh = inhibitors of bacterial rRNA selective over humanized ribosomes | GFP signal change (wild-type ribosome), % (no concentration beside the values) | 350,000 compounds, 1.6% hits | E. coli WT GFP vs humanized-ribosome RFP mutants, fluorescence, 24 h; hits give low values; DMSO median 0, no signal -100;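 active = significant combined selectivity score with lowered wild-type GFP, culture density cut under 30%, mutant RFP and density less affected; inactive = any of these conditions unmet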
Numbers without * were called inactive; . = no result given.

SMILES	S100A4 inh HTS	E-sel inducer	ERAP1 inh	SIRT5 inh	AF4-AF9 inh	Ecoli rRNA inh
O=C(O)c1cccc(-n2sc3ccccc3c2=O)c1	-5	.	90*	-1	-22	12
CC(=O)c1ccc(S(=O)(=O)N2CCN(C(=O)C(=O)c3cccc(C(F)(F)F)c3)CC2)cc1	-1	0	3	.	2	11
O=C(N/N=C/c1cccs1)c1cc(-c2ccc(Cl)s2)[nH]n1	-9	25	-2	-1	2	-22*
O=C(O)C(c1ccccc1)N1C(=O)/C(=C\c2ccc(-c3ccc(Br)cc3)o2)SC1=S (centres undefined)	-24	0	-2	54*	4	10
CCNC(=O)[C@H]1[C@H](CO)[C@H]2Cn3c(ccc(-c4ccc(F)cc4)c3=O)[C@@H]1N2C	138*	0	8	-1	-2	1
COc1ccc(S(=O)(=O)Nc2ccc3c(c2)C(=O)N([C@@H](C)CO)C[C@@H](C)[C@H](CN(C)C(=O)Nc2cccc4ccccc24)O3)cc1	4	1	-2	3	-1	-10
O=C(NCCc1ccc(F)cc1)c1cccc(NC(=O)c2ccccc2)c1	3	.	-4	1	1	-22*
Nc1cc(-c2ccc(Br)cc2)[nH]n1	2	.	1	-5	-5	-6
Cn1ccsc1=NC(=O)c1ccc(=O)[nH]c1	11	.	34*	2	-5	5
O=C(NCC(=O)N1CCN(C(=O)c2ccco2)CC1)c1ccc(Br)cc1	3	0	-1	-3	0	2
COc1ccccc1-n1c(SCC(=O)O)nc2c(sc(=S)n2-c2ccc(Cl)c(C)c2)c1=O	-3	0	-8	4	-2	-34
Cn1c(SCC(=O)NCC2CCCO2)nnc1-c1ccc(Cl)cc1 (centres undefined)	8	-2	2	19*	-4	6
CCC(=O)Nc1ccc2c(c1)C(=O)N(C)C[C@H](OC)[C@@H](C)CN(Cc1ccccc1C(=O)O)[C@@H](C)CO2	0	1	-5	-1	-14	3
CCOC(=O)N1CCN(S(=O)(=O)c2ccc(C(=O)NNc3nc4c(C)cc(C)cc4s3)cc2)CC1	-8	2	1	-2	4	.
CN(C)Cc1cn(CC[C@@H]2CC[C@H](N)[C@H](CO)O2)nn1	1	0	3	21*	-1	3
C[C@@H]1CN([C@H](C)CO)C(=O)c2cc(NC(=O)Nc3ccc(F)cc3)ccc2O[C@@H](C)CCCCO[C@H]1CN(C)C(=O)C1CCCCC1	65	0	0	4	5	1
C[C@@H]1C=CCCO[C@]12C(=O)N(Cc1ccccc1C(F)(F)F)c1ccccc12	-2	0	0	18*	.	-9
COc1ccc(CN(C)C[C@@H]2Oc3ccc(NC(=O)Nc4ccc(F)cc4)cc3CC(=O)N([C@H](C)CO)C[C@H]2C)cc1	0	83*	-1	2	0	-55
CCCC#Cc1ccc2c(c1)O[C@H](CN(C)C(=O)CN(C)C)[C@H](C)CN([C@@H](C)CO)S2(=O)=O	.	-1	.	.	.	-2
C[C@@H]1CN([C@@H](C)CO)S(=O)(=O)c2ccc(-c3cccc(F)c3)cc2O[C@H]1CN(C)S(=O)(=O)c1ccccc1	3	0	-1	13	0	-5
COc1ccccc1NC(=O)N[C@@H]1CC[C@@H](CC(=O)N2CCC(Cc3ccccc3)CC2)O[C@H]1CO	-4	0	2	-6	0	-6
Clc1ccccc1N1CCN(Cc2ccc(Br)o2)CC1	0	0	4	-3	-2	-35*
Cc1ccc(-c2nc(-c3ccncc3)no2)cc1C	-2	.	5	6	0	2
CNC(=O)C[C@@H]1CC[C@H]2[C@@H](COC[C@H](O)CN2S(=O)(=O)c2ccccc2Cl)O1	.	0	.	.	.	1
O=C(C(=O)N1CCC(CNS(=O)(=O)c2ccccc2)CC1)c1cc2ccccc2o1	1	0	4	.	3	-13*
SMILES	S100A4 inh HTS	E-sel inducer	ERAP1 inh	SIRT5 inh	AF4-AF9 inh	Ecoli rRNA inh
O=C(CCC(=O)OCc1ccc(Br)cc1)Nc1ccccc1	-5	.	2	35*	-18	10
Cc1noc(C)c1NC(=O)Nc1ccc2c(c1)CC(=O)N([C@H](C)CO)C[C@@H](C)[C@H](CN(C)C(=O)NC1CCCCC1)O2	-3	0	2	-2	-2	1
COc1cccc(NC(=O)c2c([N+](=O)[O-])cnn2C)c1	-1	0	0	-3	5	17
C[C@@H]1CCCCO[C@H](CN(C)S(=O)(=O)c2cn(C)cn2)[C@@H](C)CN([C@@H](C)CO)C(=O)c2cc(NS(=O)(=O)c3cn(C)cn3)ccc2O1	7	0	1	1	-10	2
CC(C)(C)SCCNS(=O)(=O)c1ccc(Cl)cc1	0	0	-2	0	0	-34
CCOc1ccccc1NC(=O)N1CCC(NC(=O)c2cccc(C)c2)CC1	.	0	.	.	.	.
CO[C@H]1CN(C)C(=O)c2cc(NC(=O)NC3CCCC3)ccc2OC[C@@H](C)NC[C@@H]1C	-1	0	1	-1	-6	0
C[C@@H]1CN([C@H](C)CO)C(=O)Cc2cc(NS(=O)(=O)c3ccccc3)ccc2O[C@@H]1CN(C)Cc1ccc(C(F)(F)F)cc1	-1	47*	-2	-1	-10	3
CCCNC(=O)[C@@H]1[C@@H](CO)[C@@H]2Cn3c(ccc(C4=CCCCC4)c3=O)[C@H]1N2C(=O)CC	.	-1	.	.	.	-1
Cc1ccc(Nc2c(-c3ccccn3)nc3cc(C)ccn23)cc1	-11	.	-5	-1	37*	-58
